Measurements from ChEMBL document CHEMBL3611973, “Synthesis and biological evaluation of a novel betulinic acid derivative as an inducer of apoptosis in human colon carcinoma cells (HT-29)” (Eur J Med Chem, 2015).
Active and inactive are the calls of the source. No cut-off for these calls is given here.

What was measured:
[1] = test system: HT-29; assay: Cytotoxicity against human HT-29 cells assessed as cell viability after 48 hrs by MTT assay in presence of NAC; assay type: functional, cell-based; conditions: HT-29, 48 h
Summary of the method: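 HT-29 cells pre-incubated with 2.5 mM N-acetyl cysteine for 3 h, then exposed to compound and assayed for viability by MTT.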

[2] = test system: U-937; assay: Cytotoxic activity against human U937 cells assessed as cell growth inhibition after 48 hrs by MTT assay; assay type: functional, cell-based; conditions: U-937, 48 h
Summary of the method: (§1)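 Log-phase cells (1.25-2.5×10^4/100 µl; RPMI 1640, HepG2 in high-glucose DMEM, 10% FBS) given compound in DMSO (final <0.1%), 0-50 µM, 48 h, 37 °C, 5% CO2. MTT 4 h, DMSO solubilization, OD 540 nm minus background; viability relative to untreated; IC50 by graphical extrapolation, ≥3 experiments in duplicate.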

[3] = test system: HT-29; assay: Cytotoxic activity against human HT-29 cells assessed as cell growth inhibition after 48 hrs by MTT assay; assay type: functional, cell-based; conditions: HT-29, 48 h; summary of the method: as §1
[4] = test system: Jurkat; assay: Cytotoxic activity against human Jurkat cells assessed as cell growth inhibition after 48 hrs by MTT assay; assay type: functional, cell-based; summary of the method: as §1
[5] = test system: HepG2; assay: Cytotoxic activity against human HepG2 cells assessed as cell growth inhibition after 48 hrs by MTT assay; assay type: functional, cell-based; conditions: HepG2, 48 h; summary of the method: as §1
[6] = test system: MCF7; assay: Cytotoxic activity against human MCF7 cells assessed as cell growth inhibition after 48 hrs by MTT assay; assay type: functional, cell-based; conditions: MCF7, 48 h; summary of the method: as §1
[7] = test system: PBMC; assay: Cytotoxic activity against human PBMC cells assessed as cell growth inhibition after 48 hrs by MTT assay; assay type: cell-based; summary of the method: as §1
[8] = test system: HT-29; assay: Induction of apoptosis in human HT-29 cells assessed as ROS generation measured up to 15 mins by FACS analysis; assay type: functional, cell-based
Summary of the method: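 HT-29 (2.5×10^5/ml) exposed 0-2 h, washed, loaded with CM-H2DCFDA (5 μM in PBS) 30 min at 37 °C in the dark. DCF read by flow cytometry (ex 488/em 530 nm) on FSC/SSC-gated viable cells; mean fluorescence intensity, three independent experiments.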

[9] = test system: HT-29; assay: Induction of apoptosis in human HT-29 cells assessed as late apoptotic cells using annexin V-FITC/propidium iodide staining at IC50 after 12 hrs by flow cytometry (reference value: 0.0%); assay type: functional
[10] = test system: HT-29; assay: Induction of apoptosis in human HT-29 cells assessed as early apoptotic cells using annexin V-FITC/propidium iodide staining at IC50 after 12 hrs by flow cytometry (reference value: 0.1%); assay type: functional
[11] = test system: HT-29; assay: Induction of apoptosis in human HT-29 cells assessed as late apoptotic cells using annexin V-FITC/propidium iodide staining at IC50 after 24 hrs by flow cytometry (reference value: 0.0%); assay type: functional
[12] = test system: HT-29; assay: Induction of apoptosis in human HT-29 cells assessed as early apoptotic cells using annexin V-FITC/propidium iodide staining at IC50 after 24 hrs by flow cytometry (reference value: 0.1%); assay type: functional
[13] = test system: HT-29; assay: Induction of apoptosis in human HT-29 cells assessed as late apoptotic cells using annexin V-FITC/propidium iodide staining at IC50 after 48 hrs by flow cytometry (reference value: 0.0%); assay type: functional
[14] = test system: HT-29; assay: Induction of apoptosis in human HT-29 cells assessed as early apoptotic cells using annexin V-FITC/propidium iodide staining at IC50 after 48 hrs by flow cytometry (reference value: 0.1%); assay type: functional
[15] = test system: HT-29; assay: Induction of apoptosis in human HT-29 cells assessed as loss of mitochondrial membrane potential using JC-1 dye at IC50 after 12 hrs by flow cytometry (reference value: 1.75%); assay type: functional
[16] = test system: HT-29; assay: Induction of apoptosis in human HT-29 cells assessed as loss of mitochondrial membrane potential using JC-1 dye at IC50 after 24 hrs by flow cytometry (reference value: 1.75%); assay type: functional
[17] = test system: HT-29; assay: Induction of apoptosis in human HT-29 cells assessed as loss of mitochondrial membrane potential using JC-1 dye at IC50 after 48 hrs by flow cytometry (reference value: 1.75%); assay type: functional
[18] = test system: HT-29; assay: Induction of apoptosis in human HT-29 cells assessed as increase in caspase-3 activity at IC50 after 48 hrs by colorimetric assay; assay type: functional, cell-based
[19] = test system: HT-29; assay: Induction of apoptosis in human HT-29 cells assessed as increase in caspase-9 activity at IC50 after 48 hrs by colorimetric assay; assay type: functional, cell-based
[20] = test system: HT-29; assay: Induction of apoptosis in human HT-29 cells assessed as increase in caspase-8 activity at IC50 after 48 hrs by colorimetric assay; assay type: functional, cell-based
[21] = test system: HT-29; assay: Induction of apoptosis in human HT-29 cells assessed as cleavage of PARP at IC50 after 24 to 48 hrs by Western blotting; assay type: functional, cell-based
[22] = test system: HT-29; assay: Induction of apoptosis in human HT-29 cells assessed as chromatin condensation using Hoechst 33258 dye at IC50 after 48 hrs by confocal microscopic analysis; assay type: functional, cell-based
Summary of the method: (§2)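 HT-29 (2.5×10^5 cells/ml) treated 48 h at 37 °C, 5% CO2, washed, fixed in 4% paraformaldehyde (4 °C, 30 min), stained with Hoechst 33258 (5 µg/ml final, 37 °C, 30 min, dark), mounted in 50% glycerol on poly-L-lysine slides; confocal imaging at 100×.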

[23] = test system: HT-29; assay: Induction of apoptosis in human HT-29 cells assessed as reduction in Bcl2/Bax ratio at IC50 after 12 to 48 hrs by Western blotting; assay type: functional, cell-based
[24] = test system: Calf thymus DNA; assay: Binding affinity to calf thymus DNA up to 2 hrs by absorption spectroscopy analysis; assay type: nucleic-acid assay; conditions: Bos taurus
Summary of the method: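 Compound stock in 60% ethanol/50 mM Tris-HCl/NaCl (pH 7.5), diluted in buffer, actual concentration set by molar extinction coefficient. CT-DNA held at 50 μg/ml (legend: 100 μg/mL) with varied compound, 37 °C, 2 h; UV-vis scanned 200-400 nm. θ from 260 nm absorbance; Kb as the reciprocal of ligand concentration at half-saturation of the isotherm.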

[25] = test system: HT-29; assay: Induction of apoptosis in human HT-29 cells assessed as fragmentation using Hoechst 33258 dye at IC50 after 48 hrs by confocal microscopic analysis; assay type: functional, cell-based; summary of the method: as §2
[26] = test system: Calf thymus DNA; assay: Binding affinity to calf thymus DNA assessed as conformational change at 50 uM after 2 hrs by circular dichroism analysis; assay type: nucleic-acid assay; conditions: Bos taurus
Summary of the method: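 CT-DNA (500 μg/mL) incubated alone or with 50 μM compound for 2 h at 37 °C in 50 mM Tris-HCl/NaCl buffer; CD spectra recorded for conformation, with the positive band at 275 nm and the negative band at 245 nm (B-form) monitored.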

[27] = test system: HT-29; assay: Induction of apoptosis in human HT-29 cells assessed as late apoptotic cells using annexin V-FITC/propidium iodide staining at IC50 by flow cytometry; assay type: functional, cell-based; conditions: TDE = time-dependent effect
[28] = test system: HT-29; assay: Induction of apoptosis in human HT-29 cells assessed as early apoptotic cells using annexin V-FITC/propidium iodide staining at IC50 by flow cytometry; assay type: functional, cell-based; conditions: TDE = time-dependent effect
[29] = test system: HT-29; assay: Induction of apoptosis in human HT-29 cells assessed as membrane blebbing using Hoechst 33258 dye at IC50 after 48 hrs by confocal microscopic analysis; assay type: functional, cell-based; summary of the method: as §2
[30] = test system: HT-29; assay: Induction of apoptosis in human HT-29 cells assessed as apoptotic bodies using Hoechst 33258 dye at IC50 after 48 hrs by confocal microscopic analysis; assay type: functional, cell-based; summary of the method: as §2

What does the source list for C=C(C)[C@@H]1CC[C@]2(C(=O)O)CC[C@]3(C)[C@H](CC[C@@H]4[C@@]5(C)CC[C@H](OC(=O)Cn6cc(CO)nn6)C(C)(C)[C@@H]5CC[C@]43C)[C@@H]12?
IC50 [1]: 30.4 µM; IC50 [2]: > 50 µM; IC50 [3]: 14.9 µM; IC50 [4]: 41.4 µM; IC50 [5]: > 50 µM; IC50 [6]: > 50 µM; IC50 [7]: > 50 µM; Activity [8]: Active; Activity [9]: 2%; Activity [10]: 14.1%; Activity [11]: 3.2%; Activity [12]: 17.1%; Activity [13]: 4.6%; Activity [14]: 25.2%; Activity [15]: 16.5%; Activity [16]: 30.5%; Activity [17]: 51.4%; Activity [18]: Active; Activity [19]: Active; Activity [20]: inactive; Activity [21]: Active; Activity [22]: Active; Activity [23]: Active; K [24]: 8.38 ×10⁴ /M; Activity [25]: Active; Activity [26]: inactive; Activity [27]: tde; Activity [28]: tde; Activity [29]: Active; Activity [30]: Active
